molecular target: T1, Tyrosine-protein phosphatase non-receptor type 1 (Homo sapiens, UniProt P18031); assay: Inhibition of human recombinant PTP1B expressed in CHO cells assessed as p-nitorphenol production after 2 mins by microplate reader; assay type: cell-based
T1 sequence (P18031 whole entry): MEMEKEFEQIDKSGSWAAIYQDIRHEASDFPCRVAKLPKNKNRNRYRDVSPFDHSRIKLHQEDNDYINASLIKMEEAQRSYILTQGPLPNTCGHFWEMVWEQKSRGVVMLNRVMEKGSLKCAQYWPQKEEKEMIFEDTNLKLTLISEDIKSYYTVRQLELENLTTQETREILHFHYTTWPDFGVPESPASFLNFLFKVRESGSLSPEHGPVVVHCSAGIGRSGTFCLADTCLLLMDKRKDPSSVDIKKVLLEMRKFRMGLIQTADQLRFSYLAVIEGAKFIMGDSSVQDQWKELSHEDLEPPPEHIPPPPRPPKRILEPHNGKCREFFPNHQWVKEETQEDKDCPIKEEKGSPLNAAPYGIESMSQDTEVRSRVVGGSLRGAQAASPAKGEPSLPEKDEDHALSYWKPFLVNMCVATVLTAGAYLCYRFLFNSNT
Method in brief: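 Recombinant human PTP1B catalytic domain (30 nM) with 2 mM pNPP in 50 mM MOPS, pH 6.5, at 30 °C. pNP release was read continuously at 405 nm for 2 min, and the initial rate was taken from the early linear region. Inhibitors were diluted around the estimated IC50. IC50 came from a nonlinear fit of % inhibition vs [I] using a Hill-coefficient equation.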

IC50 [µM]	SMILES
> 100	O=C(O)c1cc(O)cc(O)c1 [3,5-DIHYDROXYBENZOIC ACID]
> 100	O=C(O)c1cccc(O)c1 [3-HYDROXYBENZOIC ACID]
> 100	O=C(O)c1cc(O)ccc1O [GENTISIC ACID]
